Screening results from PubChem.
MT1-MMP act inh = inhibitors of human MT1-MMP activation. P50281. HT1080 RFP-PRO-GFP cells, GFP/RFP ratio fluorescence, overnight; percent of plate control window, DMSO zero. GFP/RFP ratio change, % at 20 µM. 360,000 compounds, 0.061% hits;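 active means GFP/RFP ratio change of at least 30% with cell ATP level not reduced by more than half and red fluorescence within 50% of control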
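Material: RFP-PRO-GFP reporter HT1080 cells. Dosing: single-point 20 µM compound, 1% DMSO. Controls: DMSO and RFP-L50D-GFP cell wells. Timing: cells overnight before dosing, compound overnight, 37 °C, 5% CO2. Measure: GFP/RFP fluorescence ratio.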
SKN-1 inh = blocks SKN-1 activity in C. elegans. C. elegans VP596 Pgst-4::GFP/RFP ratio, acrylamide-induced, 24 h. inhibition, % at 21.8 µM. AID 624304. 360,000 compounds, 0.49% hits;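 active means interference check ratio from 0.5 to 1.5 plus GFP to RFP signal ratio inhibition reaching or exceeding a fixed threshold, cut at about 30% in these data, passing the limit was not always enough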
ADAM17 inh = inhibitors of human ADAM17 | P78536 | recombinant ADAM17, EDANS/DABCYL FRET peptide cleavage | inhibition, % at 6.95 µM | 370,000 compounds, 0.83% hits;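 active means inhibition above the mean of compounds lying between control limits plus 3 SD, set per campaign, cut at about 8.5% in these data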;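 further: 0% = DMSO-only wells as the low control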
MPTP inh = blocks calcium-induced mitochondrial swelling | isolated mouse mitochondria, Ca2+ swelling absorbance, 30 min | inhibition, % at 10 µM | 360,000 compounds, 1.4% hits | AID 602449;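 active means inhibition of 50% or more, scaled per plate between neutral and stimulator controls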;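 further: 0% = DMSO wells given calcium and 100% = 1 mM EGTA wells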
GRIN3A LBD mod = modulators (binders) of human NR3A ligand-binding domain. NR3A LBD differential scanning fluorimetry, Tm shift; 0% = protein alone, 100% = glycine-bound protein. 340,000 compounds, 2.5% hits. Tm shift relative to glycine control, % at 25 µM;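 active means melting temperature shift of at least 10% of the positive control shift, at one fixed dose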
ADAM10 inh = inhibits human ADAM10. 370,000 compounds, 0.62% hits. recombinant ADAM10, EDANS/DABCYL FRET peptide cleavage, 3 h. inhibition, % at 7 µM;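 active means inhibition above a per-campaign cutoff equal to the mean of compounds falling between control-based bounds plus 3 SD, cut at about 20% in these data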;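 further: 0% = DMSO wells while the 100% control is not disclosed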
Target sequence (O14672 214-748 limits assumed): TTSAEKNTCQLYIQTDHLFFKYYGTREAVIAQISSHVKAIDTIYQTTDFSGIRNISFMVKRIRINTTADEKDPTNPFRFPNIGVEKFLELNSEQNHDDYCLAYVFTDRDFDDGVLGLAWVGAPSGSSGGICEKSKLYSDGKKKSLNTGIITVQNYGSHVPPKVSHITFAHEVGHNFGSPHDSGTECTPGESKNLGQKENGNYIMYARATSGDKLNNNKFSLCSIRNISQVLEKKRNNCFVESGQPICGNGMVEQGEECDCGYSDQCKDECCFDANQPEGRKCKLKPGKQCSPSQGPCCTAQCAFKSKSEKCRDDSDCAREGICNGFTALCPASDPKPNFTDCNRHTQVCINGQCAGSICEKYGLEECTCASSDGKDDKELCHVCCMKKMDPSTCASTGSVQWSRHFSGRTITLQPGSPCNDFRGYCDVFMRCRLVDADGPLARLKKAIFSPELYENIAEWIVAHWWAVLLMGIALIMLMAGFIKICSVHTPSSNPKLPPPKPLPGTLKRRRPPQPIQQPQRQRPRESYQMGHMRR
Starred values were filed as active, the others as inactive; x = no result shown. Most compounds without a hit are left out; they make up all but 4.7% or so of the library.

SMILES	MT1-MMP act inh	SKN-1 inh	ADAM17 inh	MPTP inh	GRIN3A LBD mod	ADAM10 inh
CCN(CC)c1ccc(/C=N/NC(=O)c2cc3ccccc3[nH]2)cc1	0.3	-1.4	-32.6	2.0	13.7*	-87.2
Cc1cccc(NC(=S)NCCc2c[nH]c3ccccc23)c1	0.2	2.0	4.1	3.3	28.4*	9.6
CCCOc1ccc(/C(O)=C2/C(=O)C(=O)N(c3cc(C)on3)C2c2ccc(C(=O)OC)cc2)cc1 (centres undefined)	0.0	40.4*	-0.6	-1.2	-8.2	0.3
CCC(NC(=O)Nc1nccs1)(C(F)(F)F)C(F)(F)F	-1.1	1.1	-6.7	0.9	0.8	4.5
CC(=O)Nc1ccc(S(=O)(=O)Nc2nc3ccccc3nc2Nc2ccccc2)cc1	3.0	1.2	-4.4	2.5	10.2*	-9.5
COc1ccc(-c2nc(C)sc2C)cc1	1.8	2.1	-3.0	-0.2	-0.7	-10.5
CC[C@@H]1CCC[C@@H](O)[C@@H](C)C(=O)O[C@H](C)[C@@H](C)C/C=C(C)/C(OC)=C\C(=O)N(C)C([C@@H](C)CC)C(=O)N(C)[C@@H](C(C)C)C(=O)N(C)[C@@H](COC)C(=O)N2CCC[C@H]2C(=O)N(C)[C@@H](C(C)C)C(=O)N2CCC[C@H]2C(=O)O1 (some centres undefined)	-20.5	44.0*	3.9	1.9	x	11.9
COc1ccc(Cl)cc1NC(=O)Cn1c(=O)oc2ccccc21	-0.1	-21.2	-1.9	2.3	0.9	2.8
CN(CC(=O)Nc1ccc(F)cc1)C(=O)COC(=O)C1=COCCO1	4.5	8.0	0.2	-1.2	-0.3	3.8
CCN1C(=O)C(CC(=O)NCCc2ccccc2)N(NC(=O)c2cccnc2)C1=S (centres undefined)	1.5	4.8	-3.5	-1.3	-0.8	-5.7
C#CCOCCOCCOCCNc1nc(N2CCN(C(=O)[C@H]([C@@H](C)O)n3cc(CCCCN)nn3)CC2)nc(N2CCN(C(=O)[C@H](CCCCN)n3cc(CCCC)nn3)CC2)n1	-1.6	-2.5	-2.5	-1.9	-0.8	0.6
Cc1ccc(S(=O)(=O)c2nc(Nc3nccs3)sc2Cl)cc1	0.2	-4.6	3.6	42.1	11.9*	11.1
COc1ccc2nc(NC(=O)c3ccc(F)cc3)sc2c1	3.8	10.9	-4.4	2.6	10.1*	-53.9
COc1ccc(CNC(=O)c2onc(C)c2Cl)cc1	2.7	7.8	-0.2	-1.9	1.8	8.8
COc1cc([N+](=O)[O-])c(OC)cc1SCc1n[nH]c(=S)n1-c1ccc(C)cc1	0.9	-3.1	-0.7	2.9	11.9*	12.7
O=C(Nc1cccc(-c2csc(Nc3ccccc3)n2)c1)c1cc([N+](=O)[O-])cc(C(F)(F)F)c1	5.6	14.8	0.7	6.7	7.9	0.5
O=C(COc1ccc2ccccc2c1Br)NC(=S)Nc1cccc(CO)c1	-1.6	-3.5	7.0	3.5	34.2*	7.6
Brc1ccc(Oc2nnnn2-c2ccccc2)cc1	1.7	36.8*	-2.8	-0.7	1.6	-5.0
CC(C)CNS(=O)(=O)c1ccc(CCC(=O)O)cc1	5.4	-20.0	-3.5	-0.5	-0.2	0.4
CCC(CC)c1nnc(NC(=O)c2c(C)nn(Cc3ccccc3Cl)c2C)s1	3.1	-22.9	3.4	-2.8	15.6*	4.4
Nc1ncc(-c2ccc(-c3ccccc3)cc2F)cc1-c1ccccc1F	2.0	40.4*	-60.9	0.9	x	-198.8
Cc1cc(Nc2cccc(Cl)c2)nc(-c2ccccc2O)n1	0.0	3.1	-4.5	2.1	36.6*	-22.4
COc1ccc(C)cc1NC(=O)NNS(=O)(=O)c1ccc(NC(C)=O)cc1	-1.8	-28.3	2.5	0.2	1.9	-4.6
CCCn1c(=O)c2ccccc2n2c(SCCOc3ccc(C)cc3)nnc12	3.0	1.2	-1.5	2.9	0.3	-4.7
CC(C)(C)OC(=O)NCc1ccc(CNC(=O)c2nc[nH]c2C(=O)NCc2ccc(CNC(=O)OC(C)(C)C)cc2)cc1	13.3	14.9	12.0*	1.0	-4.6	10.6
SMILES	MT1-MMP act inh	SKN-1 inh	ADAM17 inh	MPTP inh	GRIN3A LBD mod	ADAM10 inh
Fc1ccccc1-c1ccc(/C=N/Nc2nc3ccccc3[nH]2)o1	1.8	1.5	0.9	14.8	21.2*	-14.8
CN(Cc1ccccc1)C(=O)c1ccc(NC(=O)Cc2ccc(NC(=O)C3CCN(C(=O)CCc4ccccc4)CC3)cc2)cc1	12.6	10.3	0.3	0.5	12.9*	6.1
COc1ccc([N+](=O)[O-])cc1NC(=S)NC(=O)C(C)(C)C	0.7	8.7	3.3	1.2	-0.4	4.1
COc1ccc(-c2ccccc2NC(=O)C2CCCN(Cc3ccco3)C2)cc1 (centres undefined)	-4.1	1.0	-3.8	0.4	1.8	-0.7
Cn1c(N)c(C(=O)COC(=O)/C=C/c2cccc(Cl)c2)c(=O)n(C)c1=O	10.6	-7.0	-4.7	-1.2	-1.0	-18.1
Cc1ccc2nc(/C(C#N)=C/c3ccc(-c4cccc([N+](=O)[O-])c4)o3)[nH]c2c1	-141.0	15.8	-3.2	9.3	13.3*	-12.4
O=C(NCCS(=O)(=O)N1CCN(c2ccccc2F)CC1)c1ccc2c(c1)OCO2	2.3	9.1	0.6	0.9	30.6*	-4.9
CCCN(CC1CC1)C(=O)c1oc(=O)c2ccccc2c1-c1ccc(C)cc1	x	x	-6.5	x	x	0.1
COc1ccc(-n2c(SCC(=O)O)nc3sc4c(c3c2=O)CCCC4)cc1	-2.9	-12.9	-0.5	-0.3	0.6	-6.1
COc1ccc(S(=O)(=O)Nc2ccc(S(=O)(=O)Nc3ccc(F)cc3)cc2)cc1C	0.8	36.1*	5.5	3.5	16.4*	5.1
Cc1ccc(N2C(=O)CCC2(C#N)c2ccccc2)cc1 (centres undefined)	0.3	2.9	3.6	1.6	0.5	4.1
CC(=O)Nc1cccc(OCc2cccc([N+](=O)[O-])c2)c1	8.3	3.5	-0.7	-1.1	16.8*	1.3
O=C(/C=C/Nc1ccccc1F)c1cccs1	-4.7	85.1*	-0.7	7.8	-32.6	5.4
Cc1ccc(Cn2c(SCC(=O)N/N=C/c3ccc(C)o3)nc3ccccc32)cc1	1.1	0.3	1.4	4.7	0.4	12.7
COC(=O)c1ccc(NC(=O)NCCCl)cc1	4.5	-2.9	1.0	-1.3	1.2	9.3
Cc1ccc(NC(=O)Nc2nnc(Cc3ccc([N+](=O)[O-])cc3)s2)cc1	1.9	-0.3	0.5	34.4	22.1*	4.6
CCC(CC)c1nnc(NC(=O)CCS(=O)(=O)Cc2ccccc2)s1	-3.1	2.4	0.3	-0.7	-1.7	-2.9
O=C(NN1C(=O)/C(=C/c2ccc(O)cc2)SC1=S)c1ccccc1O	-12.3	-1.0	4.1	3.2	16.4*	5.7
COC(=O)c1ccc(-n2nnnc2SCC(=O)N2CCCCC2)cc1	-0.2	2.6	0.6	3.2	37.4*	10.0
COCCNC(=S)N(Cc1cc2cc(C)ccc2n2nnnc12)C1CCCC1	-25.6	-0.2	4.6	2.0	-6.6	1.6
